# Test results reported in ChEMBL document CHEMBL1649269, “In vitro activities of three new dihydrofolate reductase inhibitors against clinical isolates of gram-positive bacteria” (2009).
# Legend:
# [1] = Antimicrobial activity against Group G Streptococcus by agar dilution method; format: functional; conditions: Streptococcus sp. 'group G'
# Summary of the method: (§1)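 Clinical isolates of beta-hemolytic streptococci, S. mitis and S. pneumoniae were tested by CLSI methodology, with Mueller-Hinton medium supplemented with 5% lysed horse blood. S. aureus ATCC 29213 and S. pneumoniae ATCC 49619 served as control strains. The percentage of susceptible isolates was derived from CLSI breakpoints.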
# Staphylococcus [2] = experiment: Antimicrobial activity against Coagulase-negative Staphylococcus by agar dilution method; format: functional
# Summary of the method: (§2)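 CLSI agar dilution MIC testing of clinical isolates of staphylococci and Listeria. S. aureus ATCC 29213 and S. pneumoniae ATCC 49619 served as control strains. The percentage of susceptible isolates was calculated from CLSI breakpoints.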
# [3] = Antimicrobial activity against Group C Streptococcus by agar dilution method; format: functional; conditions: Streptococcus sp. 'group C'; summary of the method: as §1
# Listeria monocytogenes [4] = experiment: Antimicrobial activity against Listeria monocytogenes by agar dilution method; format: functional; summary of the method: as §2
# [5] = test system: Streptococcus sp. 'group A'; experiment: Antimicrobial activity against Group A Streptococcus by agar dilution method; format: functional; summary of the method: as §1
# Staphylococcus aureus [6] = experiment: Antimicrobial activity against vancomycin-resistant Staphylococcus aureus by agar dilution method; format: functional
# Summary of the method: (§3)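 Clinical S. aureus isolates classed as hVISA or VISA by population analysis profiling. MICs by CLSI agar dilution, with S. aureus ATCC 29213 as control strain.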
# [7] = test system: Streptococcus sp. 'group A'; experiment: Antimicrobial activity against Group A Streptococcus assessed as susceptible isolates by agar dilution method; format: functional; summary of the method: as §1
# Corynebacterium sp. [8] = experiment: Antimicrobial activity against Corynebacterium spp. assessed as susceptible isolates by agar dilution method; format: functional
# Listeria monocytogenes [9] = experiment: Antimicrobial activity against Listeria monocytogenes assessed as susceptible isolates by agar dilution method; format: functional; summary of the method: as §2
# [10] = Antimicrobial activity against Group G Streptococcus assessed as susceptible isolates by agar dilution method; format: functional, Streptococcus sp. 'group G'; summary of the method: as §1
# Streptococcus pneumoniae [11] = experiment: Antimicrobial activity against Streptococcus pneumoniae assessed as susceptible isolates by agar dilution method; format: functional; summary of the method: as §1
# Corynebacterium sp. [12] = experiment: Antimicrobial activity against Corynebacterium spp. by agar dilution method; format: functional
# Staphylococcus aureus [13] = experiment: Antimicrobial activity against Heterovancomycin-resistant Staphylococcus aureus by agar dilution method; format: functional; summary of the method: as §3
# [14] = test system: Streptococcus sp. 'group B'; experiment: Antimicrobial activity against Group B Streptococcus by agar dilution method; format: functional; summary of the method: as §1
# [15] = Antimicrobial activity against Group C Streptococcus assessed as susceptible isolates by agar dilution method; format: functional, Streptococcus sp. 'group C'; summary of the method: as §1
# Streptococcus mitis [16] = experiment: Antimicrobial activity against Streptococcus mitis assessed as susceptible isolates by agar dilution method; format: functional; conditions: in the assay text read “broth dilution method” for “agar dilution method”; summary of the method: as §1
# [17] = test system: Streptococcus sp. 'group B'; experiment: Antimicrobial activity against Group B Streptococcus assessed as susceptible isolates by agar dilution method; format: functional; summary of the method: as §1
# Streptococcus pneumoniae [18] = experiment: Antimicrobial activity against Streptococcus pneumoniae by agar dilution method; format: functional; summary of the method: as §1
# Staphylococcus aureus [19] = experiment: Antimicrobial activity against methicillin-resistant Staphylococcus aureus by agar dilution method; format: functional
# Summary of the method: (§4)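 MICs against clinical MRSA or MSSA isolates by CLSI agar dilution, with S. aureus ATCC 29213 as control strain. Percentage of susceptible isolates was calculated from the MICs using CLSI breakpoints.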
# Staphylococcus aureus [20] = experiment: Antimicrobial activity against methicillin-sensitive Staphylococcus aureus by agar dilution method; format: functional; summary of the method: as §4
# Streptococcus mitis [21] = experiment: Antimicrobial activity against Streptococcus mitis by broth dilution method
# Staphylococcus aureus [22] = experiment: Antimicrobial activity against methicillin-sensitive Staphylococcus aureus assessed as susceptible isolates by agar dilution method; format: functional; summary of the method: as §4
# Staphylococcus [23] = experiment: Antimicrobial activity against Coagulase-negative Staphylococcus assessed as susceptible isolates by agar dilution method; format: functional; summary of the method: as §2
# Staphylococcus aureus [24] = experiment: Antimicrobial activity against Heterovancomycin-resistant Staphylococcus aureus assessed as susceptible isolates by agar dilution method; format: functional
# Staphylococcus aureus [25] = experiment: Antimicrobial activity against methicillin-resistant Staphylococcus aureus assessed as susceptible isolates by agar dilution method; format: functional; summary of the method: as §4
# Staphylococcus aureus [26] = experiment: Antimicrobial activity against vancomycin-resistant Staphylococcus aureus assessed as susceptible isolates by agar dilution method; format: functional
SMILES,MIC50 [1] [µg/mL],MIC90 [1] [µg/mL],MIC50 (Staphylococcus [2]) [µg/mL],MIC90 (Staphylococcus [2]) [µg/mL],MIC50 [3] [µg/mL],MIC90 [3] [µg/mL],MIC (Listeria monocytogenes [4]) [µg/mL],MIC50 (Listeria monocytogenes [4]) [µg/mL],MIC90 (Listeria monocytogenes [4]) [µg/mL],MIC50 [5] [µg/mL],MIC90 [5] [µg/mL],MIC50 (Staphylococcus aureus [6]) [µg/mL],MIC90 (Staphylococcus aureus [6]) [µg/mL],Activity [7] [%],Activity [10] [%],Activity (Streptococcus pneumoniae [11]) [%],MIC50 (Corynebacterium sp. [12]) [µg/mL],MIC90 (Corynebacterium sp. [12]) [µg/mL],MIC50 (Staphylococcus aureus [13]) [µg/mL],MIC90 (Staphylococcus aureus [13]) [µg/mL],further results
COc1ncc(C2c3ccccc3C=NN2C(=O)/C=C/c2cc(Cc3cnc(N)nc3N)cc(OC)c2OC)cn1 (stereo not given),0.03,0.06,0.06,8,0.015,0.06,0.015,0.015,0.015,0.06,0.06,0.03,0.25,100,100,100,0.06,4,0.03,0.06,Activity (Corynebacterium sp. [8]): 83%; Activity (Listeria monocytogenes [9]): 100%; MIC50 [14]: 0.03 µg/mL; MIC90 [14]: 0.06 µg/mL; Activity [15]: 100%; Activity (Streptococcus mitis [16]): 100%; Activity [17]: 100%; MIC50 (Streptococcus pneumoniae [18]): 0.06 µg/mL; MIC90 (Streptococcus pneumoniae [18]): 0.12 µg/mL; MIC (Staphylococcus aureus [19]): 0.015 µg/mL; MIC50 (Staphylococcus aureus [19]): 0.015 µg/mL; MIC90 (Staphylococcus aureus [19]): 0.06 µg/mL; MIC50 (Staphylococcus aureus [20]): 0.03 µg/mL; MIC90 (Staphylococcus aureus [20]): 0.03 µg/mL; MIC (Streptococcus mitis [21]): < 0.008 µg/mL; MIC50 (Streptococcus mitis [21]): < 0.008 µg/mL; Activity (Staphylococcus aureus [22]): 100%; Activity (Staphylococcus [23]): 86%
COc1cc(Cc2cnc(N)nc2N)cc(/C=C/C(=O)N2N=Cc3ccccc3C2c2cnc(N(C)C)nc2)c1OC (stereo not given),0.06,0.06,0.06,8,0.06,0.06,0.03,0.03,0.03,0.06,0.06,0.25,0.5,100,100,100,0.12,4,0.25,0.25,MIC [1]: 0.06 µg/mL; MIC [5]: 0.06 µg/mL; Activity (Corynebacterium sp. [8]): 83%; Activity (Listeria monocytogenes [9]): 100%; MIC [14]: 0.06 µg/mL; MIC50 [14]: 0.06 µg/mL; MIC90 [14]: 0.12 µg/mL; Activity [15]: 100%; Activity (Streptococcus mitis [16]): 100%; Activity [17]: 100%; MIC50 (Streptococcus pneumoniae [18]): 0.12 µg/mL; MIC90 (Streptococcus pneumoniae [18]): 0.25 µg/mL; MIC50 (Staphylococcus aureus [19]): 0.06 µg/mL; MIC90 (Staphylococcus aureus [19]): 0.25 µg/mL; MIC50 (Staphylococcus aureus [20]): 0.03 µg/mL; MIC90 (Staphylococcus aureus [20]): 0.03 µg/mL; MIC50 (Streptococcus mitis [21]): 0.03 µg/mL; Activity (Staphylococcus aureus [22]): 100%; Activity (Staphylococcus [23]): 86%
COc1cc(Cc2cnc(N)nc2N)cc(/C=C/C(=O)N2N=Cc3ccccc3C2c2cnc(N3CCOCC3)nc2)c1OC (stereo not given),0.03,0.06,0.06,4,0.06,0.12,0.06,0.06,0.06,0.06,0.12,0.06,0.5,100,100,100,0.12,4,0.06,0.06,MIC [1]: 0.03 µg/mL; MIC (Staphylococcus aureus [6]): 0.06 µg/mL; Activity (Corynebacterium sp. [8]): 83%; Activity (Listeria monocytogenes [9]): 100%; MIC [14]: 0.06 µg/mL; MIC50 [14]: 0.06 µg/mL; MIC90 [14]: 0.12 µg/mL; Activity [15]: 100%; Activity (Streptococcus mitis [16]): 100%; Activity [17]: 100%; MIC50 (Streptococcus pneumoniae [18]): 0.12 µg/mL; MIC90 (Streptococcus pneumoniae [18]): 0.12 µg/mL; MIC (Staphylococcus aureus [19]): 0.06 µg/mL; MIC50 (Staphylococcus aureus [19]): 0.06 µg/mL; MIC90 (Staphylococcus aureus [19]): 0.06 µg/mL; MIC50 (Staphylococcus aureus [20]): 0.12 µg/mL; MIC90 (Staphylococcus aureus [20]): 0.25 µg/mL; MIC50 (Streptococcus mitis [21]): 0.015 µg/mL; Activity (Staphylococcus aureus [22]): 100%; Activity (Staphylococcus [23]): 86%
CN[C@H](CC(C)C)C(=O)N[C@H]1C(=O)N[C@@H](CC(N)=O)C(=O)N[C@H]2C(=O)N[C@H]3C(=O)N[C@H](C(=O)N[C@H](C(=O)O)c4cc(O)cc(O)c4-c4cc3ccc4O)[C@H](O)c3ccc(c(Cl)c3)Oc3cc2cc(c3O[C@@H]2O[C@H](CO)[C@@H](O)[C@H](O)[C@H]2O[C@H]2C[C@](C)(N)[C@H](O)[C@H](C)O2)Oc2ccc(cc2Cl)[C@H]1O [VANCOMYCIN],0.12,0.12,1,2,0.12,0.5,1,1,1,0.25,0.25,2,4,100,100,100,0.25,0.5,1,2,MIC [1]: 0.12 µg/mL; MIC [3]: 0.12 µg/mL; Activity (Staphylococcus aureus [24]): 96%; MIC50 [14]: 0.25 µg/mL; MIC90 [14]: 0.25 µg/mL; Activity [15]: 100%; Activity [17]: 100%; Activity (Staphylococcus aureus [25]): 100%; MIC50 (Streptococcus pneumoniae [18]): 0.12 µg/mL; MIC90 (Streptococcus pneumoniae [18]): 0.25 µg/mL; Activity (Staphylococcus aureus [26]): 52%; MIC50 (Staphylococcus aureus [19]): 1 µg/mL; MIC90 (Staphylococcus aureus [19]): 1 µg/mL; MIC50 (Staphylococcus aureus [20]): 1 µg/mL; MIC90 (Staphylococcus aureus [20]): 1 µg/mL; MIC50 (Streptococcus mitis [21]): 1 µg/mL; Activity (Staphylococcus aureus [22]): 100%; Activity (Staphylococcus [23]): 100%
